Blank lines part the entries; values can stand above or below the compound they belong to.
Experiments:
[1] = biological target: Adenosine receptors; A2b & A3 (Homo sapiens) (UniProt P29275+P0DMS8); assay: Selectivity ratio (h2B/hA3); type: protein assay
[2] = biological target: Adenosine receptors; A1 & A3 (Homo sapiens) (UniProt P30542+P0DMS8); assay: Selectivity ratio (hA1/hA3); type: protein assay
Adenosine receptor A2a [3] = biological target: T1, Adenosine receptor A2a (Homo sapiens, UniProt P29274); assay: Displacement of [3H]SCH-58261 from human Adenosine A2A receptor expressed in CHO cells; type: cell-based
Outline: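 Membranes from CHO cells expressing the human receptor (50 µg protein) with [3H]SCH58261 and six to eight competitor concentrations. Incubated 60 min at 25 °C. Nonspecific binding was set with NECA.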

Adenosine receptor A3 [4] = biological target: T2, Adenosine receptor A3 (Homo sapiens, UniProt P0DMS8); assay: Displacement of […] from human Adenosine A3 receptor expressed in CHO cells; type: cell-based
T2 sequence (P0DMS8 whole entry): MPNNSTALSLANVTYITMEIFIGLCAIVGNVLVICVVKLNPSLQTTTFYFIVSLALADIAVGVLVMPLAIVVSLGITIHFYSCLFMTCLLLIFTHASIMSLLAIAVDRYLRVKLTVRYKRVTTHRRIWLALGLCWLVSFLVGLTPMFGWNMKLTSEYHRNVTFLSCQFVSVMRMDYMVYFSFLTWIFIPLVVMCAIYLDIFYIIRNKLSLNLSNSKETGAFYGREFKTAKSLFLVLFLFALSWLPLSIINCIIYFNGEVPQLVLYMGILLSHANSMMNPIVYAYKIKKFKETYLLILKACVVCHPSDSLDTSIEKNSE
Outline: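 Membranes from CHO cells stably expressing human A3, in 50 mM Tris HCl, 10 mM MgCl2 (pH 7.4), 50 µg protein per tube, with 1 nM [3H]MRE3008-F20. Six to eight ligand concentrations were run in duplicate, 120 min at 4 °C. Nonspecific binding was taken with 1 µM MRE3008-F20. Bound ligand was collected on GF/B filters and counted; n = 3-6.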

Adenosine receptor A1 [5] = biological target: T3, Adenosine receptor A1 (Homo sapiens, UniProt P30542); assay: Displacement of [3H]DPCPX from human Adenosine A1 receptor expressed in CHO cells; type: cell-based
T3 sequence (P30542 whole entry): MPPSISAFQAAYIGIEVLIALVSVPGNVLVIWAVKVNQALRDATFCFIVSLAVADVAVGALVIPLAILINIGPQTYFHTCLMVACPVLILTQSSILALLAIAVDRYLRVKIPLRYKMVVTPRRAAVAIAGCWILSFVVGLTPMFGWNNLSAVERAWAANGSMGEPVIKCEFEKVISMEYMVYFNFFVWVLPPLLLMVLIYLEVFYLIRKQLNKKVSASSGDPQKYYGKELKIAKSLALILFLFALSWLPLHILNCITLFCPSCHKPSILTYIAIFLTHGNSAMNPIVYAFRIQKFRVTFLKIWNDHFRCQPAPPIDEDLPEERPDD
Outline: (§1)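 Human recombinant A1 receptor in CHO cell membranes, resuspended in 50 mM Tris HCl pH 7.4. Displacement run 120 min at 25 °C with 1 nM [3H]DPCPX, 50 µg protein per assay, and at least six to eight test concentrations. Nonspecific binding defined with CHA. Bound and free separated on glass-fiber filters; filter radioactivity counted. n = 3-6.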

Adenosine receptor A3 [6] = biological target: T2, Adenosine receptor A3; assay: Inhibition of IB-MECA agonist-mediated cAMP production in membranes of CHO cells expressing human Adenosine A3 receptor; type: functional, cell-based
Outline: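 Human A3-CHO membranes (in 50 mM Tris HCl, 10 mM MgCl2, 1 mM EDTA, pH 7.4) were preincubated for 10 min at 37 °C with 5 µM GTP, 0.5 mM Ro 20-1724 and 2.0 IU/mL adenosine deaminase. IB-MECA (100 nM) or antagonist was then added with 1 mM ATP and forskolin for 10 min. The reaction was stopped by 2 min boiling. cAMP was measured by [3H]cAMP competitive protein binding using beef adrenal binding protein, 150 min at 4 °C.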

Adenosine receptor A2b [7] = biological target: T4, Adenosine receptor A2b (Homo sapiens, UniProt P29275); assay: Displacement of [3H]DPCPX from human Adenosine A2B receptor expressed in HEK293 cells; type: cell-based
T4 sequence (P29275 whole entry): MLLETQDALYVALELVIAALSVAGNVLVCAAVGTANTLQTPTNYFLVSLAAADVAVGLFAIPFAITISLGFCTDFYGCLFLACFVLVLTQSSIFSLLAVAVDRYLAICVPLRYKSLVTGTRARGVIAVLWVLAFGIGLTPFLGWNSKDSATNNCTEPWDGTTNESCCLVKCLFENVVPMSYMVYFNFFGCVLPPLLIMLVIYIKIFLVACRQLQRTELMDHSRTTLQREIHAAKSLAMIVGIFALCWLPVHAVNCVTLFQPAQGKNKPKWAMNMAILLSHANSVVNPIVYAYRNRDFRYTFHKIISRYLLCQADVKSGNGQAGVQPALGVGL
Outline: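 Membranes from HEK-293 cells with human recombinant A2B receptor. Incubation 60 min at 25 °C in 50 mM Tris HCl, 10 mM MgCl2, 1 mM EDTA, 0.1 mM benzamidine, pH 7.4, with 2 IU/mL adenosine deaminase and 40 nM [3H]DPCPX. At least six to eight test concentrations. Nonspecific binding defined with NECA. n = 3-6.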

Adenosine receptor A2b [8] = biological target: T4, Adenosine receptor A2b; assay: Displacement of [3H]DPCPX from human Adenosine A2B receptor expressed in HEK293 cells; range 67-115; type: cell-based
Outline: (§2)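 HEK-293 membranes expressing the human receptor were incubated 60 min at 25 °C. Six to eight test concentrations were used. Nonspecific binding was set with NECA. n = 3-6.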

Adenosine receptor A3 [9] = biological target: T2, Adenosine receptor A3; assay: biochemical
Adenosine receptor A2a [10] = biological target: T1, Adenosine receptor A2a; assay: Displacement of [3H]SCH-58261 from human Adenosine A2A receptor expressed in HEK293 cells; range 33-48; type: cell-based
Adenosine receptor A1 [11] = biological target: T3, Adenosine receptor A1; assay: Displacement of [3H]DPCPX from human Adenosine A1 receptor expressed in CHO cells; range 275-386; type: cell-based; outline: as §1
Adenosine receptor A2b [12] = biological target: T4, Adenosine receptor A2b; assay: Displacement of [3H]DPCPX from human Adenosine A2B receptor expressed in HEK293 cells; range 124-180; type: cell-based; outline: as §2
Adenosine receptor A1 [13] = biological target: T3, Adenosine receptor A1; assay: Displacement of [3H]DPCPX from human Adenosine A1 receptor expressed in CHO cells; range 184-333; type: cell-based
Adenosine receptor A3 [14] = biological target: T2, Adenosine receptor A3; assay: Displacement of [3H]MRE3008-F20 from human Adenosine A3 receptor expressed in HEK cells; range 0.53-0.68; type: cell-based, HEK293
Adenosine receptor A2a [15] = biological target: T1, Adenosine receptor A2a; assay: Displacement of [3H]SCH-58261 from human Adenosine A2A receptor expressed in HEK293 cells; range 78-114; type: cell-based
Adenosine receptor A2b [16] = biological target: T4, Adenosine receptor A2b; assay: Displacement of [3H]DPCPX from human Adenosine A2B receptor expressed in HEK293 cells; […]; type: cell-based
Outline: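 Competition binding on membranes of HEK-293 cells carrying recombinant human A2B receptor. Incubation 60 min at 25 °C in 50 mM Tris HCl pH 7.4 with 10 mM MgCl2, 1 mM EDTA, 0.1 mM benzamidine and 2 IU/mL adenosine deaminase. Radioligand 40 nM [3H]DPCPX, at least six to eight test concentrations. NECA defined nonspecific binding. Bound ligand separated on glass-fibre filters and counted; n = 3-6.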

Adenosine receptor A2a [17] = biological target: T1, Adenosine receptor A2a; assay: Displacement of [3H]SCH-58261 from human Adenosine A2A receptor expressed in HEK293 cells; range 114-170; type: cell-based
Adenosine receptor A1 [18] = biological target: T3, Adenosine receptor A1; assay: Displacement of [3H]DPCPX from human Adenosine A1 receptor expressed in CHO cells; range 345-465; type: cell-based
Adenosine receptor A3 [19] = biological target: T2, Adenosine receptor A3; assay: Displacement of [3H]MRE3008-F20 binding at human Adenosine A3 receptor expressed in HEK cells; range 0.77-0.96; type: cell-based, HEK293
Adenosine receptor A3 [20] = biological target: T2, Adenosine receptor A3; assay: biochemical; remark: listed apart in the source
Adenosine receptor A2b [21] = biological target: T4, Adenosine receptor A2b; assay: Displacement of [3H]DPCPX from human Adenosine A2B receptor expressed in HEK293 cells; range 149-204; type: cell-based; outline: as §2
Adenosine receptor A1 [22] = biological target: T3, Adenosine receptor A1; assay: Displacement of [3H]DPCPX from human Adenosine A1 receptor expressed in CHO cells; range 198-382; type: cell-based; outline: as §1
Adenosine receptor A2a [23] = biological target: T1, Adenosine receptor A2a; assay: Displacement of [3H]SCH-58261 from human Adenosine A2A receptor expressed in HEK293 cells; range 96-133; type: cell-based
Adenosine receptor A1 [24] = biological target: T3, Adenosine receptor A1; assay: Displacement of [3H]DPCPX from human Adenosine A1 receptor expressed in CHO cells; range 290-418; type: cell-based; outline: as §1
Adenosine receptor A2a [25] = biological target: T1, Adenosine receptor A2a; assay: Displacement of [3H]SCH-58261 from human Adenosine A2A receptor expressed in HEK293 cells; range 40-62; type: cell-based
Adenosine receptor A3 [26] = biological target: T2, Adenosine receptor A3; assay: Displacement of [3H]MRE3008-F20 from human Adenosine A3 receptor expressed in HEK cells; range 0.37-0.56; type: cell-based, HEK293

T1 sequence (P29274 whole entry): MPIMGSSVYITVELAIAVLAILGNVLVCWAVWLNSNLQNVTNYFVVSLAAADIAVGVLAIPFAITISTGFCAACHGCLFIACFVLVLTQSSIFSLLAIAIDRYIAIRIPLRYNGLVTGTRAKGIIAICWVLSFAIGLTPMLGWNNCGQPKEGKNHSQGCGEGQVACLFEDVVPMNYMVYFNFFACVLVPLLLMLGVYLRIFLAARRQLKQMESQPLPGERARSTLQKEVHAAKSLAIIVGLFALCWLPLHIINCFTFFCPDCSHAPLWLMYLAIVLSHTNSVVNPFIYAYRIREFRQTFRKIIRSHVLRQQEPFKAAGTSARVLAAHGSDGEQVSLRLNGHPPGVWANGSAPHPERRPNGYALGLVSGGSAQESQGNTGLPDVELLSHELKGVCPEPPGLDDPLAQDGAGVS

SMILES: CCCCn1cc2c(nc(NC(=O)Nc3cccc(OC)c3)n3nc(-c4ccco4)nc23)n1
Ki (Adenosine receptor A2b [12]): 150 nM
Ratio [1]: 250
Ki (Adenosine receptor A1 [13]): 248 nM
Ratio [2]: 413
Ki (Adenosine receptor A3 [14]): 0.6 nM
Ki (Adenosine receptor A2a [15]): 95 nM

SMILES: CCCn1cc2c(nc(NC(=O)Nc3cccc(OC)c3)n3nc(-c4ccco4)nc23)n1
Ratio [1]: 438
Ratio [2]: 688
Ki (Adenosine receptor A3 [20]): 0.4 nM
Ki (Adenosine receptor A2b [21]): 175 nM
Ki (Adenosine receptor A1 [22]): 275 nM
Ki (Adenosine receptor A2a [23]): 113 nM

Second part, the compound after the results:

Ratio [1]: 204
Ratio [2]: 867
Ki (Adenosine receptor A2a [3]): 423 nM
Ki (Adenosine receptor A3 [4]): 0.81 nM
Ki (Adenosine receptor A1 [5]): 702 nM
IC50 (Adenosine receptor A3 [6]): 6.4 nM
Ki (Adenosine receptor A2b [7]): 165 nM
SMILES: Cn1cc2c(nc(NC(=O)Cc3ccccc3)n3nc(-c4ccco4)nc23)n1

Ratio [1]: 489
Ratio [2]: 1810
Ki (Adenosine receptor A2b [8]): 88 nM
Ki (Adenosine receptor A3 [9]): 0.18 nM
Ki (Adenosine receptor A2a [10]): 40 nM
Ki (Adenosine receptor A1 [11]): 326 nM
SMILES: CCn1cc2c(nc(NC(=O)Nc3ccccc3)n3nc(-c4ccco4)nc23)n1

Ki (Adenosine receptor A2b [16]): 215 nM
Ratio [1]: 250
Ratio [2]: 465
Ki (Adenosine receptor A2a [17]): 140 nM
Ki (Adenosine receptor A1 [18]): 400 nM
Ki (Adenosine receptor A3 [19]): 0.86 nM
SMILES: CCn1cc2c(nc(NC(=O)Nc3cccc(OC)c3)n3nc(-c4ccco4)nc23)n1

Ki (Adenosine receptor A1 [24]): 350 nM
Ki (Adenosine receptor A2b [12]): 150 nM
Ratio [1]: 333
Ratio [2]: 778
Ki (Adenosine receptor A2a [25]): 50 nM
Ki (Adenosine receptor A3 [26]): 0.45 nM
SMILES: CCCn1cc2c(nc(NC(=O)Nc3ccc(Br)cc3)n3nc(-c4ccco4)nc23)n1
